# Compound activity from PubChem BioAssay.
# In the library only some 2.3% were active in any assay of this set; here they are far more common.
# EWS-Fli block: blocks EWS/Fli oncoprotein-driven transcription | 350,000 tested, 0.67% active | AID 651661 | A673 NR0B1-luciferase reporter, viability-normalised | inhibition, % at 12.6 µM;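 active = mean inhibition of at least 50% after viability correction, with every replicate also passing that limit; inconclusive = mean reaches 50% but only one of two replicates passes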;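 note: firefly luciferase signal divided by Alamar Blue viability fluorescence both relative to DMSO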
# XiGFP reactiv: reactivates the inactive X chromosome in mouse fibroblasts. XiGFP mouse fibroblasts, % GFP-positive cells imaging, 3 d; cells co-treated with 5-aza-dC sensitizer; scaled so ellipticine positive control = 100%. activation, % at 7.58 µM. 360,000 tested, 0.055% active;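 active = mean normalized replicate activation at least 10% and every replicate at or above 10%; inconclusive = only one of the two criteria met; inactive = mean below 10% and not all replicates reach 10%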
#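 Material: XiGFP fibroblasts, SV40-immortalized; Buffer or medium: DMEM containing 5-aza-dC; Compound dosing: single point; Times: 3 days compound exposure.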
# TWEAK Fn14 block: inhibitors of TWEAK-Fn14 interaction signaling; 360,000 tested, 2% active; TWEAK-stimulated Fn14 reporter cells, luciferase luminescence, 8 h; inhibition, % at 10 µM; AID 1159606; in the data active = inhibition above about 50%
# LGR2 inh: Drosophila LGR2 receptor signaling inhibition; inhibition, % at 9.99 µM; HEK293 LGR2, CRE-luciferase, bursicon-stimulated, 4 h; 380,000 tested, 0.35% active;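 active = drop in luminescence signal, shown as inhibition above about 50% in the replicate tests, limit read from the data, passing the limit was not always enough; inconclusive = probably only some replicates passing the limit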;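 note: agonist challenge used bursicon conditioned medium at about half maximal strength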
# FN deposition inh: fibronectin deposition inhibition; AH1F fibroblasts, Alexa488-fibronectin deposition fluorescence, overnight; inhibition, % at 12.6 µM; 350,000 tested, 0.086% active;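 active = mean inhibition across replicates of 30% or more, regardless of how many single replicates reach that level; inconclusive = mean under 30% yet at least half of replicates reach 30%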
#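 Material: AH1F fibroblast monolayer depositing Alexa488-labelled fibronectin into matrix / Amount: 10000 AH1F cells per well / Signal: fluorescence 485/525 nm / Medium: DMEM, 2% serum / Compound: single dose, pinned / Incubation: 1 h cell adhesion before compound, then overnight fibronectin incubation / Reagent: Alexa488-FN, 24 nM final / Read-out: inhibition of fibronectin deposition signal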
# TROY NFkB inh: inhibitors of TROY-dependent NF-kB signaling | Q293 LMP1-TROYcd NF-kB luciferase reporter, 4 h | inhibition, % at 10 µM | 360,000 tested, 0.98% active | AID 1347056;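 active = compounds whose plate-normalised and pattern-corrected inhibition of the luciferase reporter signal at the single screening dose is 50% or more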
# A number is an active result; n = inactive; u = inconclusive; x = no result shown.
SMILES,EWS-Fli block,XiGFP reactiv,TWEAK Fn14 block,LGR2 inh,FN deposition inh,TROY NFkB inh
CCc1ccc(NC(=O)CSc2nnc(-c3ccco3)o2)cc1,x,n,n,n,31,n
Nc1ccc(-c2nc3c(Cl)c(N)ccc3[nH]2)cc1,x,x,61,x,n,n
O=C(NCc1ccccc1)c1ccc(-c2cn[nH]c2)c2ccoc12,n,n,n,n,34.7,n
COc1ccc(-c2ccc([C@H]3[C@@H](C#N)N(C(=O)NC4CCCCC4)[C@H]3CO)cc2)cc1,n,n,x,n,n,x
O=C1/C(=C/c2cccnc2)SC(=S)N1N1CCOCC1,n,n,n,n,n,n
O=C(C[C@@H]1CC[C@@H]2[C@H](COC[C@H](O)CN2S(=O)(=O)c2ccc(Cl)cc2)O1)NCC1CCCCC1,n,n,x,n,n,x
CC[n+]1ccccc1/C=C1\Sc2ccc(C)cc2N1C,55,n,n,n,n,n
CCc1nc(N2[C@@H](C#N)[C@H](c3ccccc3-c3ccccc3F)[C@@H]2CO)sc1C,58.1,n,x,n,n,x
CCOC(=O)/C=C(\C)Sc1cc(=O)oc2ccccc12,x,x,56.8,x,n,n
O=C1/C(=C/c2cccnc2)SC(=S)N1C1CCS(=O)(=O)C1 (stereo unspecified),x,x,65.1,u,x,n
O=C(Nc1nccs1)c1cc(Cl)nc2ccccc12,n,n,n,n,n,n
O=C(NC1CC1)c1sc2ccccc2c1Cl,n,n,n,n,n,n
COc1ccc(Br)cc1/C=C/C(=O)c1ccc(NC(C)=O)cc1,u,n,84.3,94.8,n,n
Cc1ccc(S(=O)(=O)N2CCC(C(=O)NCCCn3ccnc3)CC2)cc1,n,n,n,n,x,n
COc1cc(N=Nc2ccc(Br)cc2)cc(C=O)c1O,n,n,87,n,n,n
COc1cccc(CNC(=O)c2cc(S(=O)(=O)N3CCOCC3)cn2C)c1,n,22.7,n,n,n,n
Cc1noc(C)c1NC(=O)NCC[C@@H]1CC[C@H](NC(=O)Nc2cccc(F)c2)[C@H](CO)O1,n,n,x,n,n,x
COC(=O)N1C(=O)[C@@](c2ccccc2)(C2CCCCC2)N1C(=O)OC,n,n,73.5,n,n,n
O=C(c1ccncc1)N1C[C@@H]2[C@H](c3ccccc31)[C@H](CO)N2Cc1ccc(F)cc1,n,n,x,n,x,x
C[C@H]1CCCCO[C@@H](CN(C)Cc2ccc3c(c2)OCO3)[C@@H](C)CN([C@@H](C)CO)C(=O)c2cc(NC(=O)Nc3ccc4c(c3)OCO4)ccc2O1,n,n,x,n,n,x
CO[C@H](CN(C)C(=O)Nc1ccc(Cl)cc1)[C@@H](C)CN(Cc1ccccc1Cl)[C@H](C)CO,n,n,x,n,n,x
Cc1cccc(Cn2nnc3c2C(=O)c2ccccc2C3=O)c1,x,x,n,x,x,n
COc1ccc(-c2nnn(Cc3ccccc3F)n2)cc1,x,x,n,n,x,n
Fc1ccccc1Cn1nnc(-c2ccc3c(c2)OCO3)n1,x,x,n,x,n,53
O=S1(=O)CCC(NC(=S)SCCOc2ccccc2)C1 (stereo unspecified),n,n,70,n,n,n
SMILES,EWS-Fli block,XiGFP reactiv,TWEAK Fn14 block,LGR2 inh,FN deposition inh,TROY NFkB inh
COc1ccc(CN(C)C[C@H]2Oc3ccc(NS(=O)(=O)c4ccc(OC)cc4)cc3C(=O)N([C@H](C)CO)C[C@H]2C)cc1,n,n,x,n,x,x
COc1ccc(S(=O)(=O)N(C)C[C@@H]2Oc3ccc(NC(=O)CCC(F)(F)F)cc3C(=O)N([C@H](C)CO)C[C@@H]2C)cc1,n,n,x,n,n,x
CN(C)CCNC(=O)c1cccc(NS(=O)(=O)c2ccc(Cl)c(Cl)c2)c1,n,n,n,n,x,n
O=C1Nc2ccccc2Nc2ccc([N+](=O)[O-])cc21,n,n,n,n,n,n
CC(C)c1onc(C(=O)N2CCN(c3ccccc3)CC2)c1[N+](=O)[O-],n,n,n,n,n,n
CCNC(=O)[C@H]1[C@H](CO)[C@H]2Cn3c(ccc(-c4ccccc4F)c3=O)[C@@H]1N2S(C)(=O)=O,n,n,x,n,x,x
CS(=O)(=O)c1sc(C#N)c2c1C(=O)CC(c1ccccc1)C2 (stereo unspecified),n,n,64.3,58.0,37.1,80.0
Cc1sc(-c2ccccn2)nc1OC(=O)c1cccc(Cl)c1Cl,x,x,n,x,n,n
Cc1sc2ncnc(N3CCC(C(=O)NNC(=O)COc4ccc(Cl)cc4)CC3)c2c1C,n,n,87,n,n,50
CCS(=O)(=O)NCC[C@H]1CC[C@H](NC(=O)C2CC2)[C@H](CO)O1,n,n,x,n,x,x
CC(NC(=O)Nc1ccc(Cl)cc1)c1ccccc1 (stereo unspecified),n,n,n,n,n,n
COc1cc2c(cc1NC(=O)C(C)Sc1ccc(NC(C)=O)cc1)oc1ccccc12 (stereo unspecified),x,n,65.5,n,n,n
CCCN(C)C[C@@H]1Oc2cc(C#C[C@@H](C)O)ccc2S(=O)(=O)N([C@H](C)CO)C[C@@H]1C,n,n,x,n,x,x
CCCCCCCCN1C(=O)[C@H](CC(=O)NCC2CCCCC2)C[C@@]2(C(=O)OCC)CCCC=C12,n,n,n,n,x,51.1
CCS(=O)(=O)N1CCCC(C(=O)NCCCN2CCCC2=O)C1 (stereo unspecified),x,x,64,x,x,x
O=C(/C=C/c1ccc([N+](=O)[O-])cc1)Nc1cccc(C(=O)Nc2ccccc2C(=O)O)c1,n,n,71,n,n,n
O=C1/C(=C/c2ccccc2Cl)SC(=S)N1CCCC(=O)N(CCO)c1ccccc1,x,n,60,n,x,63
CCc1ccc(-c2nc(CSCC(=O)N3CCN(c4ncccn4)CC3)c(C)o2)cc1,82,n,51,n,n,79
Cc1ccnc(NC(=O)c2sc3ccccc3c2Cl)c1,x,n,75,87,n,54
Cc1cc(/C=N/NC(=O)c2cccs2)c(C)n1-c1ccccc1,x,x,80,x,n,63
COc1cccc(NC(=O)C2CCN(c3cnccn3)CC2)c1,n,n,98,n,n,n
COc1cccc(CNC(=O)C[C@@H]2CC[C@H](NC(C)=O)[C@@H](CO)O2)c1,n,n,x,n,n,x
O=C(c1ccccc1)N1CCN(C(=O)N2CCOCC2)CC1,x,x,n,x,n,n
